Results published in ChEMBL document CHEMBL1158477, “Synthesis, in vivo evaluation, and molecular modeling studies of new pyrazolo[5,1-c][1,2,4]benzotriazine 5-oxide derivatives. Identification of a bifunctional hydrogen bond area related to the inverse agonism” (J Med Chem, 2009).
Calls of active or inactive are those of the source. No cut-off for these calls is given here.

Tests used:
Mus musculus [1] = experiment: Anxiolytic activity in CD1 albino mouse at 10 mg/kg, po after 30 mins by light/dark box test; format: functional, organism-based; set-up: dose 10 mg/kg
Method in brief: (§1)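 Male CD-1 mice (22-24 g) given test substance po in 1% CMC (10 mL/kg), tested 30 min later in a light/dark box. Transfers between compartments and time spent in the illuminated side were measured. Values are mean ± SEM of 15-20 mice; compared with controls.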

Mus musculus [2] = experiment: Anxiolytic activity in CD1 albino mouse at 30 mg/kg, po after 30 mins by light/dark box test; format: functional, organism-based; set-up: dose 30 mg/kg; method in brief: as §1
Mus musculus [3] = experiment: Anxiolytic activity in CD1 albino mouse at 30 mg/kg, po after 30 mins by light/dark box test in presence of flumazenil; format: functional, organism-based; set-up: dose 30 mg/kg
Method in brief: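 Light/dark box in male CD-1 mice. Test substance given po in 1% CMC 30 min before the test, with flumazenil 100 mg/kg ip (saline) co-treatment. Transfers between compartments and time in the lit side recorded. Mean ± SEM of 15-20 mice.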

Mus musculus [4] = experiment: Effect on learning and memory process in CD1 albino mouse assessed as decrease in retention latency at 10 mg/kg, po after 24 hrs by passive avoidance test; format: functional, organism-based; set-up: dose 10 mg/kg
Method in brief: (§2)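 Step-through passive avoidance in a two-compartment box (lit and dark compartments joined by a guillotine door). Male CD-1 mice dosed po (1% CMC) 30 min before training; retention tested 24 h later. Training and retention latencies recorded; mean ± SEM of 15-20 mice versus controls.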

Mus musculus [5] = experiment: Effect on learning and memory process in CD1 albino mouse assessed as decrease in retention latency at 30 mg/kg, po after 24 hrs by passive avoidance test; format: functional, organism-based; set-up: dose 30 mg/kg; method in brief: as §2
Mus musculus [6] = experiment: Effect on ethanol-induced sleeping time in CD1 albino mouse assessed as increase in duration of loss of righting reflex at 10 mg/kg, po preincubated 30 mins before ethanol challenge; format: functional, organism-based; set-up: dose 10 mg/kg
Mus musculus [7] = experiment: Effect on ethanol-induced sleeping time in CD1 albino mouse assessed as increase in duration of loss of righting reflex at 30 mg/kg, po preincubated 30 mins before ethanol challenge; format: functional, organism-based; set-up: dose 30 mg/kg
Bos taurus = organism: Bos taurus; experiment: Displacement of [3H]flumazenil from GABAA/Benzodiazepine receptor in bovine brain at 10 uM
Method in brief: (§3)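 Bovine brain membranes; displacement of specific [3H]flumazenil (Ro15-1788) binding. Percent inhibition measured at 10 μM; Ki determined only when inhibition at that concentration exceeded 80%. Ki given as mean ± SEM of five determinations.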

Mus musculus [8] = experiment: Anticonvulsant activity against pentylenetetrazole-induced shock in CD1 albino mouse assessed as absence of shocks at 1 mg/kg, ip preincubated for 30 mins before pentylenetetrazole challenge measured for 30 mins; format: functional, organism-based; set-up: dose 1 mg/kg
Method in brief: (§4)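 Male CD-1 mice (22-24 g), drug in isotonic saline given ip; PTZ 90 mg/kg sc injected 30 min after drug. Occurrence of clonic generalized convulsions noted over 30 min, with shock and convulsion latency recorded. Controls received 1% CMC.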

Mus musculus [9] = experiment: Anticonvulsant activity against pentylenetetrazole-induced convulsions in CD1 albino mouse assessed as absence of convulsions at 1 mg/kg, ip preincubated for 30 mins before pentylenetetrazole challenge measured for 30 mins; format: functional, organism-based; set-up: dose 1 mg/kg; method in brief: as §4
Mus musculus [10] = experiment: Anxiolytic activity in CD1 albino mouse at 1 mg/kg, ip after 20 mins by light/dark box test in presence of flumazenil; format: functional, organism-based; set-up: dose 1 mg/kg
Method in brief: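 Male CD-1 mice given drug ip in saline, tested in a light/dark box. Number of transfers between compartments and time spent in the illuminated side recorded. Flumazenil given ip at 100 mg/kg as antagonist.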

Mus musculus [11] = experiment: Effect on ethanol-induced sleeping time in CD1 albino mouse assessed as increase in duration of loss of righting reflex at 1 mg/kg, ip preincubated 30 mins before ethanol challenge; format: functional, organism-based; set-up: dose 1 mg/kg
Method in brief: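 Male CD-1 mice given drug ip in saline. Ethanol 4 g/kg ip injected 30 min after drug. Duration of loss of righting reflex taken as sleep time, capped at 210 min. Mean of 15-20 mice per group.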

Mus musculus [12] = experiment: Effect on motor coordination in CD1 albino mouse assessed as number of falls form rotarod at 10 mg/kg, po […] measured for 30 seconds after 30 mins of dosing by rotarod test; format: functional; details: 10 mg/kg
Method in brief: (§5)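 Rota-rod in male CD-1 mice with a pretest. Test substance given po in 1% CMC; falls from the rotating rod counted over 30 s, assessed 30 min after treatment.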

Mus musculus [13] = experiment: Effect on motor coordination in CD1 albino mouse assessed as number of falls form rotarod at 30 mg/kg, po […] measured for 30 seconds after 30 mins of drug infusion by rotarod test; format: functional; details: 30 mg/kg; method in brief: as §5
Mus musculus [14] = experiment: Anticonvulsant activity against pentylenetetrazole-induced shock in CD1 albino mouse assessed as shock latency at 10 mg/kg, po preincubated for 30 mins before pentylenetetrazole challenge measured for 30 mins (RVb=253.1 +/- 13 seconds); format: functional; details: 10 mg/kg
Mus musculus [15] = experiment: Anticonvulsant activity against pentylenetetrazole-induced shock in CD1 albino mouse assessed as shock latency at 30 mg/kg, po preincubated for 30 mins before pentylenetetrazole challenge measured for 30 mins (RVb=253.1 +/- 13 seconds); format: functional; details: 30 mg/kg
Mus musculus [16] = experiment: Anticonvulsant activity against pentylenetetrazole-induced convulsions in CD1 albino mouse assessed as convulsion latency at 10 mg/kg, po preincubated for 30 mins before pentylenetetrazole challenge measured for 30 mins (RVb=599 +/- 37.6 seconds); format: functional; details: 10 mg/kg
Mus musculus [17] = experiment: Anticonvulsant activity against pentylenetetrazole-induced convulsions in CD1 albino mouse assessed as convulsion latency at 30 mg/kg, po preincubated for 30 mins before pentylenetetrazole challenge measured for 30 mins (RVb=599 +/- 37.6 seconds); format: functional; details: 30 mg/kg
Mus musculus [18] = experiment: Effect on spontaneous motility in CD1 albino mouse assessed as number of movement on plane board at 10 mg/kg, po after 30 mins by hole-board test; format: functional; details: 10 mg/kg
Method in brief: (§6)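 Hole-board test in male CD-1 mice: animals placed singly on the board and allowed to explore panel and holes. Test run 30 min after po dosing in 1% CMC (10 mL/kg). Hole entries (curiosity) and plane movements (spontaneous motility) counted; 10 mice per group, compared with CMC controls.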

Mus musculus [19] = experiment: Effect on spontaneous motility in CD1 albino mouse assessed as number of movement on plane board at 30 mg/kg, po after 30 mins by hole-board test; format: functional; details: 30 mg/kg; method in brief: as §6
Mus musculus [20] = experiment: Effect on spontaneous motility in CD1 albino mouse assessed as number of movement on plane board at 50 mg/kg, po after 30 mins by hole-board test; format: functional; method in brief: as §6
Mus musculus [21] = experiment: Effect on spontaneous motility in CD1 albino mouse assessed as number of movement on plane board at 100 mg/kg, po after 30 mins by hole-board test; format: functional; method in brief: as §6
Mus musculus [22] = experiment: Effect on explorative capacity in CD1 albino mouse assessed as curiosity-related number of head plugging activity on hole at 10 mg/kg, po after 30 mins by hole-board test; format: functional; details: 10 mg/kg; method in brief: as §6
Mus musculus [23] = experiment: Effect on explorative capacity in CD1 albino mouse assessed as curiosity-related number of head plugging activity on hole at 30 mg/kg, po after 30 mins by hole-board test; format: functional; details: 30 mg/kg; method in brief: as §6
Mus musculus [24] = experiment: Effect on explorative capacity in CD1 albino mouse assessed as curiosity-related number of head plugging activity on hole at 50 mg/kg, po after 30 mins by hole-board test; format: functional; method in brief: as §6
Mus musculus [25] = experiment: Effect on explorative capacity in CD1 albino mouse assessed as curiosity-related number of head plugging activity on hole at 100 mg/kg, po after 30 mins by hole-board test; format: functional; method in brief: as §6
[26] = Displacement of [3H]flumazenil from GABAA/Benzodiazepine receptor in bovine brain; set-up: species or system Bos taurus; method in brief: as §3

Question: Which Activity (Mus musculus [1]) does the source give for CC(Oc1ccc2c(c1)n1ncc(I)c1n[n+]2[O-])c1ccccc1 (stereo in doubt; (+)-16) here?
Answer: Active

Question: And the Activity (Mus musculus [2])?
Answer: Active

Question: What about the Activity (Mus musculus [3]) of the same compound?
Answer: inactive

Question: And the Activity (Mus musculus [4])?
Answer: Active

Question: And the Activity (Mus musculus [5])?
Answer: Active

Question: What about the Activity (Mus musculus [6]) of the same compound?
Answer: Active

Question: What about the Activity (Mus musculus [7]) of the same compound?
Answer: Active

Question: And the Activity (Bos taurus)?
Answer: > 80%

Question: Which Activity (Mus musculus [8]) does the source give for CN1C(=O)CN=C(c2ccccc2)c2cc(Cl)ccc21 here?
Answer: Active

Question: And the Activity (Mus musculus [9])?
Answer: Active

Question: What about the Activity (Mus musculus [10]) of the same compound?
Answer: inactive

Question: What about the Activity (Mus musculus [11]) of the same compound?
Answer: Active

Question: Which Activity (Mus musculus [12]) does the source give for CC(Oc1ccc2c(c1)n1ncc(I)c1n[n+]2[O-])c1ccccc1 (single isomer, unassigned; (-)) here?
Answer: 2

Question: What about the Activity (Mus musculus [13]) of the same compound?
Answer: 1.6

Question: What about the Activity (Mus musculus [14]) of the same compound?
Answer: 513 s

Question: What about the Activity (Mus musculus [15]) of the same compound?
Answer: 323.7 s

Question: And the Activity (Mus musculus [16])?
Answer: 1078 s

Question: What about the Activity (Mus musculus [17]) of the same compound?
Answer: 549.2 s

Question: And the Activity (Mus musculus [18])?
Answer: 61.9

Question: And the Activity (Mus musculus [19])?
Answer: 56.8

Question: What about the Activity (Mus musculus [20]) of the same compound?
Answer: 44

Question: And the Activity (Mus musculus [21])?
Answer: 59.2

Question: And the Activity (Mus musculus [22])?
Answer: 27

Question: What about the Activity (Mus musculus [23]) of the same compound?
Answer: 34.5

Question: And the Activity (Mus musculus [24])?
Answer: 13.3

Question: And the Activity (Mus musculus [25])?
Answer: 22.9

Question: And the Ki [26]?
Answer: 2.1 nM
